Among the data in ChEMBL document CHEMBL1158399, “Synthesis, biological evaluation and molecular modeling of oxoisoaporphine and oxoaporphine derivatives as new dual inhibitors of acetylcholinesterase/butyrylcholinesterase” (Eur J Med Chem, 2009) are Ratio IC50, IC50 and Ki values, retold here.

Where only a bound is given, the exact number is not on record here.

Test [1] in a line: Selectivity ratio of IC50 for equine serum BuChE to IC50 for electric eel AChE. The method, boiled down: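 Modified Ellman assays with electric eel AChE and equine serum BuChE (enzyme stocks 2.0 units/mL). AChE substrate was acetylthiocholine chloride (0.01 M stock), in phosphate buffer pH 8.0 with DTNB (0.01 M stock), after 15 min inhibitor preincubation. A412 read over 1 min at 37 °C. IC50s are means ± SEM of three experiments; ratio = IC50(BuChE)/IC50(AChE).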

In test [2] the target is T1, Acetylcholinesterase (Electrophorus electricus, UniProt O42275). Briefly: Inhibition of electric eel AChE by Ellman's method. (Ellman's reagent forms a yellow product with free thiols.)
T1 sequence (O42275 whole entry): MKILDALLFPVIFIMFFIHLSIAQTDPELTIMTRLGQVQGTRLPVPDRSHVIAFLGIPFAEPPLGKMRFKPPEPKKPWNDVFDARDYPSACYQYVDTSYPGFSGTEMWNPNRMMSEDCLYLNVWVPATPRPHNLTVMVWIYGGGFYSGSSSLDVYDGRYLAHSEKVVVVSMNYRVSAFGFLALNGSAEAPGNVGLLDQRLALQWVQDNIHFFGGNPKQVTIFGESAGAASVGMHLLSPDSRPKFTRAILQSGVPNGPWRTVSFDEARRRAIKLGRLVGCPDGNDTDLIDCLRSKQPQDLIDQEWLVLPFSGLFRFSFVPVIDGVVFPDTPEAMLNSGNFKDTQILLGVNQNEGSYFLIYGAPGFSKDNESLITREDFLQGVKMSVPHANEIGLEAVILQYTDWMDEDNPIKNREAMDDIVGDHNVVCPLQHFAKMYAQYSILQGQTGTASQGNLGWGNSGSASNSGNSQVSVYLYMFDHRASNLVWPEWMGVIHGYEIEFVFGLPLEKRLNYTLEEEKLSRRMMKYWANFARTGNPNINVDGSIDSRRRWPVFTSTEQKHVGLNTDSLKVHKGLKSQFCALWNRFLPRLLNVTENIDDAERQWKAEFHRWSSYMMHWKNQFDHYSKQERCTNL
Another test addresses Cholinesterase (Equus caballus, UniProt P81908). Briefly: Inhibition of equine serum BuChE by Ellman's method. The method, boiled down: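 Modified Ellman assay with equine serum BuChE (enzyme stock 2.0 units/mL), run the same way as the AChE assay. Phosphate buffer pH 8.0 with DTNB (0.01 M stock). Inhibitor incubated 15 min with enzyme, buffer and DTNB before substrate was added. Absorbance rise at 412 nm read over 1 min at 37 °C. IC50 given as mean ± SEM of three experiments.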

Test [3] concerns the target T1, Acetylcholinesterase. Kind of test: Inhibition of electric eel AChE by LB plot.

Chain of Cholinesterase (P81908 whole entry): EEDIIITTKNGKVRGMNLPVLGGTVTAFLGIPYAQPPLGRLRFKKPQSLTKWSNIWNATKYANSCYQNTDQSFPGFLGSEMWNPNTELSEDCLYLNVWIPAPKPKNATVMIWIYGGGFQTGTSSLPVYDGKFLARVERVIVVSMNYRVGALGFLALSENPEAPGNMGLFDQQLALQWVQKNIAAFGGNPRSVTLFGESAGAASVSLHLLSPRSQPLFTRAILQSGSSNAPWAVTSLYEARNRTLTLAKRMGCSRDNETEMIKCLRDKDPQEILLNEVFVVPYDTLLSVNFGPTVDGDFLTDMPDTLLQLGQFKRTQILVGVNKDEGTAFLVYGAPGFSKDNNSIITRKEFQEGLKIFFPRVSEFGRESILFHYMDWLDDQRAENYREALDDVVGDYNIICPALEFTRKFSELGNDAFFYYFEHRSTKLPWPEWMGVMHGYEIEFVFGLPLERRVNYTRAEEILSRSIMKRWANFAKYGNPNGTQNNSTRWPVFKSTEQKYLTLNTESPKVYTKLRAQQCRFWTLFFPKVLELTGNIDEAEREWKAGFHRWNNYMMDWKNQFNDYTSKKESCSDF

On to `CC[N+](C)(CC)CCNC(=O)c1cnc2c3c(cccc13)-c1ccccc1C2=O`, for which the Ratio IC50 in test [1] was 5. Besides, the figures for the concentration for half-maximal inhibition (IC50) against Acetylcholinesterase [2] and on Cholinesterase were 1.71 µM and 8.14 µM, respectively.
With `C[N+]1(CCC(=O)Nc2ccc3c(c2)C(=O)c2cccc4ccnc-3c24)CCCCC1`, the inhibitory constant (Ki) on Acetylcholinesterase [3] is 0.00031 µM. The Ratio IC50 in test [1] worked out at 1250. Further, the IC50 against Acetylcholinesterase [2] was determined as 0.00048 µM; at Cholinesterase, 0.6 µM.
`C[N+](C)(C)CCC(=O)Nc1ccc2c(c1)C(=O)c1cccc3ccnc-2c13`: in test [1], the Ratio IC50 was found to be 590. The compound also returned an IC50 on Cholinesterase of 2.82 µM.
On to `C[N+]1(CCNC(=O)c2cnc3c4c(cccc24)-c2ccccc2C3=O)CCCCC1`, for which the Ratio IC50 in test [1] amounted to 16. Also, the IC50 was 0.35 µM on Acetylcholinesterase [2] and 6.76 µM at Cholinesterase.
The like results for `CC[N+](C)(CC)CCC(=O)Nc1ccc2c(c1)C(=O)c1cccc3ccnc-2c13` were, in that order, 1980, 0.00262 µM and 5.19 µM.
At Acetylcholinesterase [3], `O=C1c2ccccc2-c2cccc3ccnc1c23` yielded an inhibition constant Ki of 14.6 µM. Besides, in test [1], the Ratio IC50 was found to be 0.4. The IC50 against Acetylcholinesterase [2] was 10.6 µM; at Cholinesterase it was 4.01 µM.
As for `C[N+]1(CCCNC(=O)c2cnc3c4c(cccc24)-c2ccccc2C3=O)CCOCC1`, in test [1], the Ratio IC50 turned out to be 4. Also, the 50% inhibitory concentration (IC50) came out at 1.05 µM against Acetylcholinesterase [2] and 4.75 µM on Cholinesterase.
As to `C[N+]1(CCCNC(=O)c2cnc3c4c(cccc24)-c2ccccc2C3=O)CCCCC1`, the Ki at Acetylcholinesterase [3] was 0.11 µM. Also, the Ratio IC50 in test [1] is 57. For the same compound, the figures for the IC50 against Acetylcholinesterase [2] and at Cholinesterase were 0.11 µM and 6.24 µM, respectively.
Take `CC[N+](C)(CC)CCCNC(=O)c1cnc2c3c(cccc13)-c1ccccc1C2=O`: in test [1], the Ratio IC50 was 15. The concentration for half-maximal inhibition (IC50) against Acetylcholinesterase [2] was determined as 0.65 µM; on Cholinesterase, 9.72 µM.
As to `C[N+]1(CCNC(=O)c2cnc3c4c(cccc24)-c2ccccc2C3=O)CCOCC1`, the Ratio IC50 in test [1] is 9. Also, the IC50 against Acetylcholinesterase [2] is 1.24 µM; against Cholinesterase, 11.7 µM.
`O=C(NCCCO)c1cnc2c3c(cccc13)-c1ccccc1C2=O`: in test [1], the Ratio IC50 worked out at 4. In addition, the IC50 against Acetylcholinesterase [2] was 12.2 µM; at Cholinesterase, 53.3 µM.
Taken in the same sequence, the figures for `O=C(NCCO)c1cnc2c3c(cccc13)-c1ccccc1C2=O` were 4, 18 µM and 68.7 µM.
The like results for `C[N+](C)(C)CCCNC(=O)c1cnc2c3c(cccc13)-c1ccccc1C2=O` were, in that order, 1, 3.16 µM and 2.71 µM.
As for `C[N+](C)(C)CCNC(=O)c1cnc2c3c(cccc13)-c1ccccc1C2=O`, the Ratio IC50 in test [1] was determined as 1. Also, the IC50 worked out at 3.32 µM against Acetylcholinesterase [2] and 5.03 µM at Cholinesterase.
At Acetylcholinesterase [3], `Nc1ccc2c(c1)C(=O)c1cccc3ccnc-2c13` showed a Ki of 3.86 µM. This compound also came in with a concentration for half-maximal inhibition (IC50) against Cholinesterase above 100 µM.

Usually IC50 stands for the midpoint of a concentration-inhibition curve. A lower IC50 goes with greater potency in that assay. In general, Ki refers to a dissociation constant, usually derived from enzyme kinetics or from competition with a known ligand.
